The values below come from ChEMBL document CHEMBL4414638, “Structure-Activity Relationship of Peptide-Conjugated Chloramphenicol for Inhibiting Escherichia coli” (J Med Chem, 2019).

For orientation: MIC means the lowest concentration found to suppress growth.

Data set [1] deals with Escherichia coli. As to the kind of experiment: Antibacterial activity against Escherichia coli K-12 assessed as reduction in bacterial growth incubated for 16 hrs. The format is functional. Conditions: K-12, 16 h.
In data set [2] the test system is Escherichia coli. As to the kind of experiment: Antibacterial activity against Escherichia coli K-12 assessed as reduction in bacterial growth incubated for 16 hrs in presence of porcine liver esterase. In kind it is functional. Conditions: K-12, 16 h.
Data set [3] concerns Escherichia coli. Kind of data set: Antibacterial activity against Escherichia coli K-12 assessed as reduction in bacterial growth incubated for 16 hrs in absence of porcine liver esterase. In kind it is functional. Conditions: K-12, 16 h.
A short description of data set [4]: Drug metabolism in Escherichia coli K-12 lysates assessed as esterase-mediated drug hydrolysis at 200 uM incubated up to 24 hrs by HPLC analysis. Conditions: escherichia coli k-12, isolated protein. In kind it is ADME, subcellular, Lysate.
A short description of data set [5]: Drug metabolism in human HepG2 cells lysates assessed as esterase-mediated drug hydrolysis at 200 uM incubated up to 24 hrs by HPLC analysis. The format is ADME, subcellular, Lysate. Conditions: hepg2, 24 h.
The nature of data set [6]: Drug metabolism in Escherichia coli K-12 lysates assessed as esterase-mediated drug hydrolysis by measuring apparent first-order rate constant at 200 uM incubated up to 24 hrs by HPLC analysis. The format is ADME, subcellular, Lysate. Conditions: escherichia coli k-12, isolated protein.
Data set [7] concerns Escherichia coli. Kind of data set: Antibacterial activity against ydgR gene deficient Escherichia coli assessed as reduction in bacterial growth at 0.1 to 100 uM incubated for 16 hrs. In kind it is functional, organism-based.
Data set [8] relates to Escherichia coli. Kind of data set: Antibacterial activity against fepA gene deficient Escherichia coli assessed as reduction in bacterial growth at 0.1 to 100 uM incubated for 16 hrs. The format is functional, organism-based.
Data set [9] concerns Escherichia coli. Kind of data set: Antibacterial activity against ompF gene deficient Escherichia coli assessed as reduction in bacterial growth at 0.1 to 100 uM incubated for 16 hrs. In kind it is functional, organism-based.
Data set [10] relates to Escherichia coli. As to the kind of experiment: Antibacterial activity against acrA gene deficient Escherichia coli assessed as reduction in bacterial cell viability at 0.1 to 100 uM incubated for 16 hrs relative to control. In kind it is functional.
Data set [11] deals with Escherichia coli. As to the kind of experiment: Antibacterial activity against bioH gene deficient Escherichia coli assessed as reduction in bacterial growth at 0.1 to 100 uM incubated for 16 hrs. The format is functional, organism-based.
The test system of data set [12] is Escherichia coli. Kind of data set: Antibacterial activity against yjfP gene deficient Escherichia coli assessed as reduction in bacterial growth at 0.1 to 100 uM incubated for 16 hrs. The format is functional, organism-based.
Data set [13] has as its system Escherichia coli. As to the kind of experiment: Antibacterial activity against frsA gene deficient Escherichia coli assessed as reduction in bacterial growth at 0.1 to 100 uM incubated for 16 hrs. The format is functional, organism-based.
In data set [14] the test system is Escherichia coli. As to the kind of experiment: Antibacterial activity against ybfF gene deficient Escherichia coli assessed as reduction in bacterial growth at 0.1 to 100 uM incubated for 16 hrs. The format is functional, organism-based.
The test system of data set [15] is Escherichia coli. As to the kind of experiment: Antibacterial activity against yfbB gene deficient Escherichia coli assessed as reduction in bacterial growth at 0.1 to 100 uM incubated for 16 hrs. In kind it is functional, organism-based.
Data set [16] concerns Escherichia coli. Kind of data set: Antibacterial activity against ypfH gene deficient Escherichia coli assessed as reduction in bacterial growth at 0.1 to 100 uM incubated for 16 hrs. In kind it is functional, organism-based.
Data set [17] relates to Escherichia coli. Kind of data set: Antibacterial activity against yeiG gene deficient Escherichia coli assessed as reduction in bacterial growth at 0.1 to 100 uM incubated for 16 hrs. In kind it is functional, organism-based.
In data set [18] the test system is Escherichia coli. As to the kind of experiment: Antibacterial activity against yqiA gene deficient Escherichia coli assessed as reduction in bacterial growth at 0.1 to 100 uM incubated for 16 hrs. In kind it is functional, organism-based.
A short description of data set [19]: Drug metabolism in human serum assessed as formation of chloramphenicol at 200 uM at 37 degC after 24 hrs by LC-MS analysis relative to control.
Data set [20] is described as follows: Cytotoxicity in human HS5 cells assessed as reduction in cell viability at 20 uM to 2 mM incubated up to […]rs relative to chloramphenicol. The format is cell-based.
For data set [21], the system named is HEK293. Kind of data set: Cytotoxicity in human HEK293 cells assessed as reduction in cell viability at 20 uM […] relative to chloramphenicol. The format is cell-based. Conditions: hek293, 20 µM.
Data set [22] can be described thus: Drug metabolism in human serum assessed as formation of chloramphenicol at 200 uM at 37 degC after 2 hrs by LC-MS analysis relative to control.
Data set [23] can be described thus: Cytotoxicity in human HS5 cells assessed as reduction in cell viability at 0.5 to 50 uM incubated […] relative to chloramphenicol. The format is cell-based. The essentials: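 HS-5 cells were exposed for 24 h to conjugates and chloramphenicol at 20, 200 or 2000 μM, or to comparator antibiotics at 0.5, 5 or 50 μM, and cell viability was then read.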
The test system of data set [24] is HEK293. As to the kind of experiment: Cytotoxicity in human HEK293 cells assessed as reduction in cell viability at 0.5 uM […] relative to chloramphenicol. The format is cell-based. Conditions: hek293, 0.5 µM.

The structures appear in SMILES notation. Converted amounts (≈) assume the structure as drawn. The source made the active and inactive calls. The calls are words filed in the database; no cut-off is given here.

Turning to `O=C(O)CNC(=O)[C@@H](CO)NC(=O)CCC(=O)OC[C@@H](NC(=O)C(Cl)Cl)[C@H](O)c1ccc([N+](=O)[O-])cc1`, the MIC stood at 40 µM in the data set on Escherichia coli [1], 40 µM in the data set with Escherichia coli [2] and 40 µM (≈ 22.7 µg/mL) in the data set with Escherichia coli [3]. The Drug metabolism entry in [4], in data set [5] and in data set [19] was “Metabolite_Detected” in each case. For the same molecule, the K in [6] is 1.267 h⁻¹. Besides, the result in the data set with Escherichia coli [7], in the data set with Escherichia coli [8] and in the data set with Escherichia coli [9] was Active. Also, the Activity in the data set on Escherichia coli [10] worked out at 40%. For the same molecule, the outcome with Escherichia coli [11], with Escherichia coli [12], with Escherichia coli [13], in the data set on Escherichia coli [14], with Escherichia coli [15] and in the data set with Escherichia coli [16] was inactive. For the same molecule, the outcome with Escherichia coli [17] and in the data set with Escherichia coli [18] was inactive.
For the molecule `O=C(CCC(=O)OC[C@@H](NC(=O)C(Cl)Cl)[C@H](O)c1ccc([N+](=O)[O-])cc1)NCC(=O)N[C@H](CO)C(=O)O`, the minimal inhibitory concentration (MIC) in the data set with Escherichia coli [1] is 20 µM; in the data set on Escherichia coli [2] it was 20 µM; in the data set with Escherichia coli [3], 20 µM (≈ 11.3 µg/mL). In addition, the Drug metabolism result in data set [4], in data set [5], in data set [22] and in data set [19] was “Metabolite_Detected” each time. Besides, in data set [6], the K was determined as 3.763 h⁻¹. Also, the outcome in the data set on Escherichia coli [7], in the data set with Escherichia coli [8] and in the data set with Escherichia coli [9] was Active. Also, the Activity in the data set on Escherichia coli [10] is recorded as 30%; in [20], “Non-Toxic”; with HEK293 [21] it was “Toxic”. For the same molecule, the result in the data set on Escherichia coli [11], in the data set on Escherichia coli [12], in the data set on Escherichia coli [13], with Escherichia coli [14], in the data set on Escherichia coli [15] and in the data set on Escherichia coli [16] was inactive. In addition, the result with Escherichia coli [17] and in the data set on Escherichia coli [18] was inactive.
For the molecule `COc1cc(Cc2cnc(N)nc2N)cc(OC)c1OC` [TRIMETHOPRIM], the minimum inhibitory concentration (MIC) in the data set on Escherichia coli [1] worked out at 1 µg/mL. Also, the Activity entry is reported as “Non-Toxic” in data set [23] and “Toxic” with HEK293 [24].
In the case of `O=C(O)c1cn(C2CC2)c2cc(N3CCNCC3)c(F)cc2c1=O` [CIPROFLOXACIN], the Activity result in data set [23] is recorded as “Non-Toxic”; with HEK293 [24], “Toxic”.
With `O=C(CCC(=O)OC[C@@H](NC(=O)C(Cl)Cl)[C@H](O)c1ccc([N+](=O)[O-])cc1)NCC(=O)NCC(=O)N[C@H](Cc1ccccc1)C(=O)O`, the MIC in the data set with Escherichia coli [1] is 20 µM. Moreover, the Activity entry is given as “Non-Toxic” in [20] and “Toxic” in the data set on HEK293 [21]. Besides, the Drug metabolism result in data set [22] and in data set [19] was “Metabolite_Detected” each time.
Consider `NCCCC[C@H](NC(=O)CNC(=O)CCC(=O)OC[C@@H](NC(=O)C(Cl)Cl)[C@H](O)c1ccc([N+](=O)[O-])cc1)C(=O)O`, for which the MIC in the data set on Escherichia coli [1] turned out to be 20 µM. The values for the Activity result (in data set [20]; in the data set with HEK293 [21]) were “Non-Toxic” and “Toxic”, respectively. The Drug metabolism result in data set [22] and in data set [19] was “Metabolite_Detected” each time.
For `NCCCC[C@H](NC(=O)[C@H](CCCCN)NC(=O)CCC(=O)OC[C@@H](NC(=O)C(Cl)Cl)[C@H](O)c1ccc([N+](=O)[O-])cc1)C(=O)O`, the MIC stood at 200 µM with Escherichia coli [1], 200 µM in the data set on Escherichia coli [2] and 200 µM (≈ 136 µg/mL) in the data set on Escherichia coli [3]. For the same molecule, the Drug metabolism entry in [4], in data set [5] and in data set [19] was “Metabolite_Detected” throughout. For the same molecule, the K in [6] came out at 0.31 h⁻¹. The outcome with Escherichia coli [7], in the data set on Escherichia coli [8] and in the data set on Escherichia coli [9] was Active. The Activity in the data set with Escherichia coli [10] is on record as 50%. Further, the outcome in the data set with Escherichia coli [11], in the data set on Escherichia coli [12], in the data set with Escherichia coli [13], with Escherichia coli [14], with Escherichia coli [15] and in the data set with Escherichia coli [16] was inactive. Moreover, the outcome in the data set with Escherichia coli [17] and in the data set with Escherichia coli [18] was inactive.
With `CC[C@H]1OC(=O)[C@H](C)C(=O)[C@H](C)[C@@H](O[C@@H]2O[C@H](C)C[C@H](N(C)C)[C@H]2O)[C@](C)(OC)C[C@@H](C)C(=O)[C@H](C)[C@H]2N(CCCCn3cnc(-c4cccnc4)c3)C(=O)O[C@]12C` [TELITHROMYCIN], the MIC in the data set on Escherichia coli [1] is 0.6 µg/mL. Besides, the Activity entry in [23] is “Non-Toxic”; with HEK293 [24] it was “Toxic”.
